EC50 and IC50 data for 6 compounds are collected here from BindingDB's records for doi:10.1021/jm100062h (Ferrara University, 2010).

T1 sequence (O75762 whole entry): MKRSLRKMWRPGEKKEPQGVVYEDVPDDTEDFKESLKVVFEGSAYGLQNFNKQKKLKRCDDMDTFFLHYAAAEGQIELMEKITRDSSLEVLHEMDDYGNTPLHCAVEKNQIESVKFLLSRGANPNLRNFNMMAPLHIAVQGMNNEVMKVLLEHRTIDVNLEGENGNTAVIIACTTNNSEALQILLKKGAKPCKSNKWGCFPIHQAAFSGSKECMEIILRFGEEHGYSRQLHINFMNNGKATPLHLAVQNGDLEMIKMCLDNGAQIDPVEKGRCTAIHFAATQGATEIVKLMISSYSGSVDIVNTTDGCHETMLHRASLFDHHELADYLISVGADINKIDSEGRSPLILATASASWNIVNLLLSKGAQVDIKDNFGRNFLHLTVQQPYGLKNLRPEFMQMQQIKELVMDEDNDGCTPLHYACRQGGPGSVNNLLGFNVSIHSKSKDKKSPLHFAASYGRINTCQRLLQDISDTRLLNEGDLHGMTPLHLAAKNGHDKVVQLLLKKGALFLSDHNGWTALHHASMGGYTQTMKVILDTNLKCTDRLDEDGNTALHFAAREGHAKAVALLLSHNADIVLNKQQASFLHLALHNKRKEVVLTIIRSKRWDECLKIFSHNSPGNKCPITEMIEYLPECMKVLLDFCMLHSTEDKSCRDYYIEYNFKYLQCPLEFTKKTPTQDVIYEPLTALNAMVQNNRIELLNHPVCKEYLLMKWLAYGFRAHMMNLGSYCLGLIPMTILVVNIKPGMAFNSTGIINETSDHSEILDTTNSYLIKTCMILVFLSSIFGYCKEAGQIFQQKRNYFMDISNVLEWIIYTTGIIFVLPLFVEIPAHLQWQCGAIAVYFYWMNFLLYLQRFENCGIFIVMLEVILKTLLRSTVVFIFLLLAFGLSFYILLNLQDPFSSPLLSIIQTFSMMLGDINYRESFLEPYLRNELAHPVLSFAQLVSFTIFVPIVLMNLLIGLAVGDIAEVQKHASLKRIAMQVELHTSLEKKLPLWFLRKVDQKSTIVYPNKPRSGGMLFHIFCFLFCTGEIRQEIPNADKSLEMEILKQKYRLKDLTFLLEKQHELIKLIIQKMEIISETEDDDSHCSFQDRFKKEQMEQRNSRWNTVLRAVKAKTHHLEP

In one assay the target is T1, Transient receptor potential cation channel subfamily A member 1 (Homo sapiens, UniProt O75762). The assay is described as follows: Activation of TRPA1 channel. The method in brief:
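Cell lines transfected with TRPA1 and loaded with a calcium-sensitive dye, read on FLIPR. Calcium influx is counted as the change in fluorescence above background. Each material was tested by preincubation or by direct addition. Calcium counts are expressed as a percentage of the control calcium count.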
As usually defined, the EC50 is the concentration at which the effect is half-maximal. A high value points to weaker potency. `CC(C)[C@@H]1CC[C@@H](C)C[C@H]1O` registered an EC50 of 28.4 µM.

A further assay has as its target T1, Transient receptor potential cation channel subfamily A member 1. The assay is described as follows: Antagonist activity at human TRPA1 channel expressed in CHO cells assessed as inhibition of cinnamaldehyde-induced intracellular calcium influx.
As a reminder, the IC50 is the concentration needed to halve the response being measured. Regarding `CCC(N=O)C(C)=Cc1cncc2ccccc12` (stereo unspecified) [1-(isoquinolin-4-yl)-2-methylpent-1-en-3-one oxime], the IC50 is above 100 µM.

With `CCC(N=O)C(C)=Cc1cnccc1C` (stereo unspecified) [2-methyl-1-(4-methylpyridin-3-yl)pent-1-en-3-one oxime], the IC50 is above 100 µM.

Regarding `CCC(N=O)C(C)=Cc1ccc(C(F)(F)F)nc1` (stereo unspecified) [2-methyl-1-(6-(trifluoromethyl)pyridin-3-yl)pent-1-en-3-one oxime], the IC50 is above 100 µM.

In the case of `CCC(N=O)C(C)=Cc1ccc(C)nc1` (stereo unspecified) [2-methyl-1-(6-methylpyridin-3-yl)pent-1-en-3-one oxime], the half-inhibitory concentration (IC50) was above 100 µM.

Take `CCC(N=O)C(C)=Cc1cnc2ccccc2c1` (stereo unspecified) [2-methyl-1-(quinolin-3-yl)pent-1-en-3-one oxime]: the IC50 is above 100 µM.
